# ChEMBL document CHEMBL1145421, “Discovery of novel antitumor antimitotic agents that also reverse tumor resistance” (J Med Chem, 2007)
# Assays:
# Type in all cases: functional, Homo sapiens
# HL-60 [1] = assay: Cell cycle arrest in HL60 cells assessed as accumulation in […] phase at 600 nM
# Method in brief: (§1)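 HL-60 cells exposed 24 or 48 h to drug or ethanol vehicle. Nuclei prepared by detergent-trypsin method: citrate/sucrose/DMSO buffer, trypsin, then trypsin inhibitor plus RNase A, then propidium iodide with spermine, 30 min at 4 °C. Filtered, resuspended, DNA content measured by flow cytometry. Percentages given for G0/G1, S and G2/M. Mean ± SEM.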
# HL-60 [2] = assay: Cell cycle arrest in HL60 cells assessed as accumulation in G0/G1 phase at 600 nM; method in brief: as §1
# HL-60 [3] = assay: Cell cycle arrest in HL60 cells assessed as accumulation in S phase at 600 nM; method in brief: as §1
compound,measurement,setting,value
COc1cc2c(c(OC)c1OC)-c1ccc(OC)c(=O)cc1[C@@H](NC(C)=O)CC2 [COLCHICINE],Activity,HL-60 [1],11.9%
same,Activity,HL-60 [2],84.1%
same,Activity,HL-60 [3],4%
